Experiments:
[1] = target: T1, 5-hydroxytryptamine receptor 2C (Rattus norvegicus, UniProt P08909); experiment: Binding affinity towards 5-hydroxytryptamine 1C receptor from frontal cortical regions of male Sprague-Dawley rat homogenates, using [3H]mesulergine as radioligand
T1 sequence (P08909 whole entry): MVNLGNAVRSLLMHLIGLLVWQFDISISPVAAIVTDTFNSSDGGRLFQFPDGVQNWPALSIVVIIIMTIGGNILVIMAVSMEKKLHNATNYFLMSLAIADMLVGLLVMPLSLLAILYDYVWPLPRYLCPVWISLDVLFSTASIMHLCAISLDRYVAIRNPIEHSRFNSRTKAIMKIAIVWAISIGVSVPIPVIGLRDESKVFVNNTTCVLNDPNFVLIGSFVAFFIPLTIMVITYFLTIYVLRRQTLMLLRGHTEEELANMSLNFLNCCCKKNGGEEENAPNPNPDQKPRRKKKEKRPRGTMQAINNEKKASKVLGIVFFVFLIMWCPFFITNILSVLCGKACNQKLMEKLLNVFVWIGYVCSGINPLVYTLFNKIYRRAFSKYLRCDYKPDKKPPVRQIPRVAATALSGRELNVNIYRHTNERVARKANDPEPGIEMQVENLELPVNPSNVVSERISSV
How it was run: (§1)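 Male Sprague–Dawley rat frontal cortex membranes were washed in Tris/EDTA/MgCl2 pH 7.4 with a 37 °C preincubation and resuspended with ascorbate and pargyline. Each tube held 10 mg wet tissue, 1 nM [3H]mesulergine and 100 nM spiperone to block 5-HT2 sites. Nonspecific binding was set with 1 μM mianserin. Tubes were incubated 15 min at 37 °C, in triplicate, then filtered. Ki = IC50/(1+D*/KD*).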

[2] = target: T2, Serotonin 2 (5-HT2) receptor (Rattus norvegicus, UniProt P30994+P08909+P14842); experiment: Binding affinity towards 5-hydroxytryptamine 2 receptor from frontal cortical regions of male Sprague-Dawley rat homogenates, using [3H]ketanserin as radioligand
How it was run: (§2)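 Male Sprague–Dawley rat frontal cortex membranes were washed in 50 mM Tris, 0.5 mM EDTA, 10 mM MgCl2, pH 7.4, and resuspended with 0.1% ascorbate and 10^-6 M pargyline. Each tube held 5 mg wet tissue and 0.4 nM [3H]ketanserin. Nonspecific binding was set with 1.0 μM cinanserin. Tubes were incubated 15 min at 37 °C, in triplicate, then filtered on PEI-soaked glass fiber. Ki came from IC50 via Cheng–Prusoff, using the saturation KD.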

[3] = target: Serotonin 2 (5-HT2) receptor (Rattus norvegicus) (UniProt P30994+P08909+P14842); experiment: 5-HT1C selectivity was defined as the ratio between Ki(5-HT2)/Ki(5-HT1C); assay type: protein assay
Serotonin 2 (5-HT2) receptor (Rattus norvegicus), sequence (P14842 whole entry, looked up, one chain of several): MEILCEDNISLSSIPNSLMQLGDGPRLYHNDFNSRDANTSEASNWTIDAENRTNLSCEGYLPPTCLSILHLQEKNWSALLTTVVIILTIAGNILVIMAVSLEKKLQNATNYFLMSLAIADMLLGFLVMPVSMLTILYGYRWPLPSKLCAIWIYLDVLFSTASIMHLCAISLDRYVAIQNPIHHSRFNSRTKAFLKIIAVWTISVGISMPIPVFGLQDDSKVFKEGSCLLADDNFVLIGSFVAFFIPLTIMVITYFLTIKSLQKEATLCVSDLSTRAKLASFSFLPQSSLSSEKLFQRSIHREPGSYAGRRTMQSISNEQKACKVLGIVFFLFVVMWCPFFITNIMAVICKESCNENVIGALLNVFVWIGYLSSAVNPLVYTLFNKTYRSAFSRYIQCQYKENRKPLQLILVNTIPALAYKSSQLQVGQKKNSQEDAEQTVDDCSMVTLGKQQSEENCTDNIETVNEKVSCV
Serotonin 2 (5-HT2) receptor (Rattus norvegicus), sequence (P30994 whole entry, looked up, one chain of several): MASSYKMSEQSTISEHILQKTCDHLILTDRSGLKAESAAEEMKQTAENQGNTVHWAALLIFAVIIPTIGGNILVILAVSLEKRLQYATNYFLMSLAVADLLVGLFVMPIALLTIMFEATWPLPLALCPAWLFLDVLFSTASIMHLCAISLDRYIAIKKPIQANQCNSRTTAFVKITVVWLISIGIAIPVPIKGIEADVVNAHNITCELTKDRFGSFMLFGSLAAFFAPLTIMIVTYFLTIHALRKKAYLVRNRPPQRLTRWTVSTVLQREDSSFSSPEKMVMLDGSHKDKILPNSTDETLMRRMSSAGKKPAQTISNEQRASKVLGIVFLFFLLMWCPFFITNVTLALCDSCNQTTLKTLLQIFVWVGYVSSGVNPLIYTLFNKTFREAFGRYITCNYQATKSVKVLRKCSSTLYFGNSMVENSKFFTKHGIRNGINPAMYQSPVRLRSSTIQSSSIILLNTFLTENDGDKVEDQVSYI
How it was run: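 Ratio of Ki values from rat frontal cortex competition assays. For 5-HT2: 0.4 nM [3H]ketanserin, with 1 μM cinanserin nonspecific. For 5-HT1C: 1 nM [3H]mesulergine plus 100 nM spiperone, with 1 μM mianserin nonspecific. Both were run 15 min at 37 °C in triplicate. Ki = IC50/(1+D*/KD*).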

[4] = target: T1, 5-hydroxytryptamine receptor 2C; experiment: Compound was tested for binding affinity towards 5-hydroxytryptamine 1C receptor from frontal cortical regions of male Sprague-Dawley rat homogenates, using [3H]mesulergine as radioligand; how it was run: as §1
[5] = target: T2, Serotonin 2 (5-HT2) receptor; experiment: Compound was tested for binding affinity towards 5-hydroxytryptamine 2 (5-hydroxytryptamine-2) receptor from frontal cortical regions of male Sprague-Dawley rat homogenates, using [3H]-ketanserin as radioligand; how it was run: as §2

SMILES	Ki [1] [µM]	Ki [2] [µM]	Selectivity [3]	Ki [4] [µM]	Ki [5] [µM]
COc1cc(I)ccc1CC(C)N (stereo unspecified)	0.13	0.58	5	–	–
COc1ccc(OC)c(CC(C)N)c1 (stereo unspecified)	1.22	–	–	–	–
Cc1ccc(CC(C)N)cc1 (stereo unspecified)	–	–	–	> 10	> 10
COc1cc(Br)ccc1CC(C)N (stereo unspecified)	0.1	0.83	8	–	–
CCOc1ccc(CC(C)N)cc1 (stereo unspecified)	–	> 10	–	> 10	–
CNC(C)Cc1cc(OC)c(Br)cc1OC (stereo unspecified)	0.098	0.08	1	–	–
CCCc1ccc(CC(C)N)cc1 (stereo unspecified)	–	–	2	1.25	2.345
COc1cc(C)ccc1CCN	0.11	0.825	7	–	–
CNC(C)Cc1ccc(C)cc1OC (stereo unspecified)	1.48	–	–	–	–
CCCCc1cc(OC)c(CC(C)N)cc1OC (stereo unspecified)	0.026	–	2	–	–
CC(N)Cc1ccc(Br)cc1 (stereo unspecified)	1.48	–	–	–	–
CCCc1cc(OC)c(CC(C)N)cc1OC (stereo unspecified)	0.014	–	5	–	–
COc1cc(C)ccc1CC(C)N (stereo unspecified)	0.61	1.435	2	–	–
CC(N)Cc1ccc(OC(=O)c2ccccc2)cc1 (stereo unspecified)	–	–	–	1.21	–
COc1ccc(CC(C)N)c(OC)c1 (stereo unspecified)	4.48	> 10	> 2	–	–
CCCOC(=O)c1cc(OC)c(CC(C)N)cc1OC (stereo unspecified)	> 10	–	< 1	–	–
CCOc1cc(OC)c(CC(C)N)cc1OC (stereo unspecified)	2.3	–	1	–	–
CCCc1ccc(CC(C)NC)cc1 (stereo unspecified)	1.93	2.525	1	–	–
CCCNC(C)Cc1cc(OC)c(Br)cc1OC (stereo unspecified)	> 10	2.46	< 1	–	–
COc1cc(Br)ccc1CCN	0.22	1.03	5	–	–
COc1cc(CC(C)N)c(OC)cc1I (stereo unspecified)	0.03	–	0.6	–	–
COc1cccc(Br)c1CC(C)N (stereo unspecified)	1.56	> 10	> 6	–	–

— ChEMBL document CHEMBL1125379, “Binding of phenylalkylamine derivatives at 5-HT1C and 5-HT2 serotonin receptors: evidence for a lack of selectivity” (J Med Chem, 1992)
